{"data": "Measured values pooled from the literature", "target": "Beta-adrenergic receptor kinase 1 (GRK2, Homo sapiens, UniProt P25098)", "One construct used (P25098 1-689)": "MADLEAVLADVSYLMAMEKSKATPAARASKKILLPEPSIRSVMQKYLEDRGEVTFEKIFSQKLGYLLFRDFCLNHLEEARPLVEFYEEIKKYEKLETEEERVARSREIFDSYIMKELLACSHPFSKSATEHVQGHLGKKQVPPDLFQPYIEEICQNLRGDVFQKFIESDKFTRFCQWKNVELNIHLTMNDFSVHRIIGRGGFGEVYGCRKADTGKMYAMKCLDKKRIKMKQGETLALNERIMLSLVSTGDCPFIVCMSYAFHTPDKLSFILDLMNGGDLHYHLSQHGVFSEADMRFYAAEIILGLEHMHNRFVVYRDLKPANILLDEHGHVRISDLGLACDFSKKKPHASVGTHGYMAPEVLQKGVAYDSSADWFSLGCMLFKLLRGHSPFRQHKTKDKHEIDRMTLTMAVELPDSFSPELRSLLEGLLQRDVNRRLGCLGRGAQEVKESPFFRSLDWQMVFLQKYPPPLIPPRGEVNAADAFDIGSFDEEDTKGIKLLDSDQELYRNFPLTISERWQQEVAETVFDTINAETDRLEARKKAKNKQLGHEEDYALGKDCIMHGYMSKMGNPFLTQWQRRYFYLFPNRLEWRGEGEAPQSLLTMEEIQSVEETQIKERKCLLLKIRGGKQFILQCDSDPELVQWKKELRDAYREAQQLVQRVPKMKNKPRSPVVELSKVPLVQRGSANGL", "note": "Lines come from different studies, so protocols differ."}
{"SMILES": "c1ccc(CNc2nc(N3CCOc4ccccc43)nc3c2CCCC3)cc1", "effect on": "target engagement in cells", "mode": "inhibitor", "technique": "chemoproteomics", "tested at": "20 mM", "measurement": "inhibition", "result": "-6.7%"}
{"SMILES": "CC1CCCN1c1nccc(-c2cnn3ncccc23)n1 (stereo not shown)", "effect on": "binding", "technique": "competition with immobilised ligand", "tested at": "1 µM", "measurement": "remaining binding", "result": "69%"}
{"SMILES": "O=C(O)[C@H]1[C@H](Cn2nnc3ccccc3c2=O)CC[C@@H]1C(=O)c1ccc(OCCC2CCOCC2)cc1", "effect on": "cell-free assay", "technique": "competition with immobilised ligand", "tested at": "1 µM", "measurement": "remaining binding", "result": "61%"}
{"SMILES": "COc1cc2ncnc(Nc3ccc(Oc4ccccc4)c(C)c3C)c2cc1OC", "effect on": "enzyme activity", "mode": "inhibitor", "tested at": "1 µM", "measurement": "inhibition", "result": "-2%"}
{"SMILES": "CC(C)(C)c1nc(-c2cccc(NS(=O)(=O)c3c(F)cccc3F)c2F)c(-c2ccnc(N)n2)s1", "effect on": "enzyme activity", "mode": "inhibitor", "technique": "radiometric", "tested at": "1 µM", "measurement": "remaining activity", "result": "95%"}
{"SMILES": "O=C(NS(=O)(=O)c1ccc(NCC2CCOCC2)c([N+](=O)[O-])c1)c1ccc(N2CCN(Cc3ccc(C(F)(F)F)cc3-c3ccc(Cl)cc3)CC2)cc1Oc1cnc2[nH]ccc2c1", "effect on": "cell-free assay", "technique": "competition with immobilised ligand", "tested at": "1 µM", "measurement": "remaining binding", "result": "91%"}
{"SMILES": "COc1cc(Cl)c(C(=O)N[C@@H](CN[C@H]2CC[C@@H](N)CC2)Cc2ccc(C#N)cc2)cc1-c1ccc(CN[C@H](C)c2ccc(C)cc2)o1", "effect on": "enzyme activity", "mode": "inhibitor", "tested at": "1 µM", "measurement": "remaining activity", "result": "105%"}
{"SMILES": "CC(C)(O)[C@H]1CC[C@H](Nc2ccc3ncc(-c4cccc(C(F)(F)F)c4)n3n2)CC1", "effect on": "enzyme activity", "mode": "inhibitor", "tested at": "1 µM", "measurement": "remaining activity", "result": "116%"}
{"SMILES": "C[C@H](NC(=O)c1cnc2n1[C@](C)(Cc1ccc(C#N)cc1)C(=O)N2c1cc(Cl)c(F)c(Cl)c1)C(=O)NC1(c2ccccn2)CC1", "effect on": "cell-free assay", "technique": "competition with immobilised ligand", "tested at": "1 µM", "measurement": "remaining binding", "result": "100%"}
{"SMILES": "Cc1sc(C(=O)NC2COC2)cc1-n1cc(NC(=O)Nc2c(F)cccc2Cl)cn1", "effect on": "enzyme activity", "mode": "inhibitor", "tested at": "10 µM", "measurement": "remaining activity", "result": "106%"}
{"SMILES": "O=C(NCc1ncc(C(F)(F)F)cc1Cl)c1ccc2c(c1)C1(CCS(=O)(=O)CC1)[C@H](C1CC1)N2S(=O)(=O)c1ccc(F)cc1", "effect on": "cell-free assay", "technique": "competition with immobilised ligand", "tested at": "1 µM", "measurement": "remaining binding", "result": "56%"}
{"SMILES": "O=C1NC(=O)c2cc(Nc3ccc(F)cc3)c(Nc3ccc(F)cc3)cc21", "effect on": "cell-free assay", "tested at": "0.5 µM", "measurement": "remaining signal", "result": "104%"}
{"SMILES": "Cc1cc(NC(=O)c2cccc3cc(-c4cccc5[nH]nc(N)c45)ccc23)ccc1F", "effect on": "enzyme activity", "mode": "inhibitor", "tested at": "0.1 µM", "measurement": "activity vs control", "result": "73%"}
{"SMILES": "CN(C(=O)c1ccccc1)c1cc(N(C)c2ccc3c(c2)CCc2ccc(C(=O)NCCN4CCOCC4)cc2C3=O)ccc1F", "effect on": "cell-free assay", "technique": "competition with immobilised ligand", "tested at": "1 µM", "measurement": "remaining binding", "result": "100%"}
{"SMILES": "O=C(Nc1cnn(-c2csc(C(=O)NC3COC3)c2)c1)Nc1c(F)cccc1Cl", "effect on": "enzyme activity", "mode": "inhibitor", "tested at": "5 µM", "measurement": "remaining activity", "result": "106%"}
{"SMILES": "CCCCNc1ncc2c(-c3ccc(F)cc3)nn(C[C@H]3CC[C@H](N)CC3)c2n1", "effect on": "target engagement in cells", "mode": "inhibitor", "technique": "chemoproteomics", "tested at": "20 mM", "measurement": "inhibition", "result": "-6.2%"}
